HCV core dimer – blocks dimerization of HCV core protein. AID 1899. inhibition, % at 5 µM. 300,000 tested, 0.33% active. TR-FRET GST/Flag-core106 dimerization, 1536-well;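 active = inhibition above the mean of all tested compounds plus 3 SD, set per screening campaign, cut at about 45% in these data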
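Assay system – GST-tagged and Flag-tagged HCV core protein residues 1-106 · Quantity – core106 proteins, GST 13.5 nM and Flag 17 nM · Benchmarks – unlabelled core106 and no-GST-core106 wells · Read-out basis – percent inhibition of core106 dimerization signal · Detection – time-resolved FRET, ex 340 nm, em 617 and 671 nm · Schedule – 4 h at 22.5 °C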
ZTA counter – counter-screen for EBNA-1 inhibitors: inhibitors of Epstein-Barr virus ZTA. 320,000 tested, 0.15% active. inhibition, % at 11 µM. ZTA-DNA binding, fluorescence polarization. P03206. AID 2234; in the data active = inhibition above about 33%
PP1 counter – PP1-alpha (human) inhibition in PP5 counter-screen | inhibition, % at 6.7 µM | purified PP1alpha, OMFP fluorescence | P62136 | AID 2235 | 320,000 tested, 0.9% active;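 active = inhibition above the mean inhibition of all tested compounds plus 3 SD, computed separately for each screening campaign, cut at about 15% in these data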
HCV NS3 hel inh – HCV NS3 helicase inhibition; inhibition, % at 10.9 µM; 290,000 tested, 0.56% active; NS3 helicase DNA unwinding, Cy5 molecular beacon fluorescence;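 active = inhibition above the mean of all tested compounds plus 3 SD, set per campaign, cut at about 35% in these data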;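 also: 0% = DMSO wells and 100% = thioflavine S control wells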
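test system = hepatitis C virus NS3 helicase domain fragment enzyme | reagent = annealed dual-labelled DNA beacon duplex, ATP-started | times = 1 h at 25 °C | detection = Cy5 fluorescence, 0 and 60 min reads | read-out basis = percent inhibition from t60/t0 fluorescence ratio | control set = DMSO and thioflavine S | replication = one well per compound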
EBNA-1 inh – blocks EBNA-1 binding to DNA | EBNA-1 DNA binding, fluorescence polarization | inhibition, % at 14.8 µM | 300,000 tested, 0.34% active; in the data active = inhibition above about 28%
NS3 helicase cf – confirmation of Hepatitis C virus NS3 helicase inhibitors; shares compounds with HCV NS3 hel inh; NS3 helicase DNA unwinding, Cy5 molecular beacon fluorescence; inhibition, % at 10.9 µM; 1,600 tested, 31% active;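 active = inhibition above the mean of all tested compounds plus 3 SD, cutoff set per campaign, cut at about 36% in these data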
DNA FID counter – counter-screen for HCV NS3 helicase inhibitors: DNA intercalator displacement. inhibition, % at 7.9 µM. DNA fluorescent intercalator displacement, fluorescence. shares compounds with HCV NS3 hel inh. 1,600 tested, 4% active; in the data active = inhibition above about 37%;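 also: 0% = vehicle and 100% = reference compound; higher means more displacement of ethidium bromide from the DNA hairpin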
FID counter DR – counter-screen for HCV NS3 helicase inhibitors: DNA intercalator displacement dose response; shares compounds with HCV NS3 hel inh; fluorescent intercalator displacement from DNA, fluorescence; 120 tested, under 10 active; AID 2172; IC50, µM; call rule not given here
EBNA-1 inh conf – EBNA-1 (EBV) inhibition, confirmation. shares compounds with EBNA-1 inh. Recombinant EBNA-1 DBD, Cy5-DNA fluorescence polarization. inhibition, % at 14.8 µM. 830 tested, 35% active. AID 2292;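 active = mean inhibition across replicates above a set limit taken from the earlier primary screen, cut at about 28% in these data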;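 also: plate controls were EBNA-1 protein with DMSO for no effect and wells lacking EBNA-1 for full effect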
ZTA DNA inh trip – blocks Epstein-Barr virus ZTA in triplicate, EBNA-1 counter-screen; shares compounds with EBNA-1 inh; Zta-ZRE DNA binding, Cy5 fluorescence polarization; inhibition, % at 11.1 µM; 830 tested, under 10 active; AID 2328;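 active = mean inhibition over triplicates above a set limit taken from the primary EBNA-1 screen, cut at about 37% in these data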;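 also: purified full length Zta protein with Cy5 labeled ZRE DNA probe; 0% = Zta with DMSO and 100% = wells lacking Zta protein; inhibitors lower polarization by freeing the labeled DNA probe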
PP1 inh confirm – human PP1 phosphatase inhibition, confirmation; purified PP1alpha, OMFP substrate fluorescence; shares compounds with PP1 counter; AID 2358; 1,900 tested, 52% active; inhibition, % at 6.7 µM;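 active = mean PP1 inhibition above a set limit taken from the earlier primary screen, cut at about 15% in these data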
PP5 inh counter – counter-screen for PP1 inhibitors: human PP5 phosphatase inhibition; inhibition, % at 6.7 µM; AID 2360; shares compounds with PP1 counter; 1,900 tested, 4% active; purified PP5c, OMFP fluorescence;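 active = mean PP5 inhibition over triplicate wells above about 9.5% taken from the earlier PP1 screen, limit read from the data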
Target sequence (P53041 whole entry, looked up): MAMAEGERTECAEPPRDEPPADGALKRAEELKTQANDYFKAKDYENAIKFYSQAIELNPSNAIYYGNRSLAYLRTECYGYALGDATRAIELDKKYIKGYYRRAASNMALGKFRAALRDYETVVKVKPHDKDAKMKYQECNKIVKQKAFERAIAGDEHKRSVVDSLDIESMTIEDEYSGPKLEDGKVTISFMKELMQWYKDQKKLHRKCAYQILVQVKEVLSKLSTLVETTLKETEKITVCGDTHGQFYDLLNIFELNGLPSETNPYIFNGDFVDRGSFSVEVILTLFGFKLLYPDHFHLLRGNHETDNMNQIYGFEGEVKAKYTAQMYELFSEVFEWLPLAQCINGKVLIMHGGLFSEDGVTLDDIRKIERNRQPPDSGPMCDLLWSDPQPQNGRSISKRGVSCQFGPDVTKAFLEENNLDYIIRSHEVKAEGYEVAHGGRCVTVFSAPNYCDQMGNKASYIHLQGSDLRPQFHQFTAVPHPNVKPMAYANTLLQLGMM
The depositor's hits bear a star. In the library only some 1.9% were active in any assay of this set; here they are far more common.

CCc1cc(C(=O)N(CC(C)C)c2c(N)n(Cc3ccccc3)c(=O)[nH]c2=O)sc1C was read as HCV core dimer 3, ZTA counter -1, PP1 counter 0, EBNA-1 inh 33*, EBNA-1 inh conf 22 and ZTA DNA inh trip -13.
Screening COc1ccc2[nH]c3c(C)c4ccncc4c(C)c3c2c1 returned HCV core dimer -30, ZTA counter 20, PP1 counter 35*, HCV NS3 hel inh 42*, EBNA-1 inh -27, NS3 helicase cf 112*, DNA FID counter 90*, PP1 inh confirm 17* and PP5 inh counter -1.
Cc1ccc(C)c(NC(=O)c2ccc(S(=O)(=O)N(C)CC3CCCO3)cc2)c1 (stereo not given) was read as HCV core dimer -4, ZTA counter 17, PP1 counter -1, HCV NS3 hel inh 0 and EBNA-1 inh 12.
For O=C(Nc1ccc(-c2n[nH]c(=S)o2)cc1)c1ccccc1Cl the results were HCV core dimer 5, ZTA counter 7, PP1 counter -4, HCV NS3 hel inh 7 and EBNA-1 inh -4.
For NC(=O)[C@@H]1CC2(CC(c3cccc(NC(=O)COc4ccc(Cl)cc4)c3)=NO2)CN1C(=O)COc1ccc(Cl)cc1 (stereo not given in full) the results were HCV core dimer 19, ZTA counter 4, PP1 counter 12 and EBNA-1 inh 10.
CCCCn1nc(C(=O)Nc2cc(C(F)(F)F)ccc2N2CCOCC2)ccc1=O was read as ZTA counter -21 and PP1 counter 0.
For Cc1cc(C(=O)N/N=C/c2c(C)nn(-c3ccccc3)c2C)c(C)o1 the results were HCV core dimer 4, ZTA counter 4, PP1 counter -1, HCV NS3 hel inh 7 and EBNA-1 inh 10.
`OCC[C@@H]1C[C@H](O)[C@@H](O)[C@]2(CCCc3ccccc3O2)O1` gave HCV core dimer -1, ZTA counter -9, PP1 counter -8, HCV NS3 hel inh -2 and EBNA-1 inh 5.
O=C(/C(=N/N=C/c1ccc(O)c(O)c1O)c1ccccc1)c1ccccc1 was read as HCV core dimer 33, ZTA counter 4, PP1 counter 14, HCV NS3 hel inh 49*, EBNA-1 inh 39*, NS3 helicase cf 1, DNA FID counter 27, EBNA-1 inh conf -6 and ZTA DNA inh trip 1.
`Cc1ccc(C)c(N2CCN(C(=O)c3ccc4nc(-c5ccco5)c(-c5ccco5)nc4c3)CC2)c1` gave HCV core dimer 37, ZTA counter -13, PP1 counter 19*, HCV NS3 hel inh 37*, EBNA-1 inh 16, NS3 helicase cf 76*, DNA FID counter -20, FID counter DR >79, PP1 inh confirm 11 and PP5 inh counter 0.
`O=C(COc1ccc(F)cc1)NN1C(=O)CSC1=S` gave HCV core dimer -2, ZTA counter -3, PP1 counter -5, HCV NS3 hel inh 17 and EBNA-1 inh -7.
For CCn1c(SCC(=O)c2ccc(O)c(O)c2)nnc1-c1ccc(C)cc1 the results were HCV core dimer 8, ZTA counter -1, PP1 counter -5, HCV NS3 hel inh 8 and EBNA-1 inh -5.
For O=C(O)c1ccc(N/N=C/c2ccc(-c3cc(Cl)ccc3Cl)o2)cc1 the results were HCV core dimer 14, ZTA counter 10, PP1 counter 18*, HCV NS3 hel inh 40*, EBNA-1 inh -6, NS3 helicase cf 62*, DNA FID counter 14, PP1 inh confirm 19* and PP5 inh counter -3.
Screening O=c1cnc2ccccc2n1Cc1ccccc1C(F)(F)F returned HCV core dimer 3, ZTA counter -6, PP1 counter -1, HCV NS3 hel inh 2 and EBNA-1 inh -2.
`Cc1cccc(N2CCN(C3CCCCC3NS(=O)(=O)c3ccccc3)CC2C)c1` (stereo not given) gave HCV core dimer 6, ZTA counter -2, PP1 counter 1, HCV NS3 hel inh -11 and EBNA-1 inh 5.
For COc1cc(/C=C2/SC(=S)NC2=O)ccc1OS(=O)(=O)c1ccc(C)cc1 the results were HCV core dimer 23, ZTA counter 6, PP1 counter 26*, HCV NS3 hel inh 53*, EBNA-1 inh 12, NS3 helicase cf 59*, DNA FID counter 31, PP1 inh confirm 31* and PP5 inh counter 2.
CCOc1ccc(N=C2NC(=O)C(CC(=O)Nc3ccc(OC)cc3)S2)cc1 (stereo not given) was read as HCV core dimer 12, ZTA counter 0, PP1 counter -1, HCV NS3 hel inh 0, EBNA-1 inh 33*, EBNA-1 inh conf 29* and ZTA DNA inh trip 0.
`CNS(=O)(=O)c1cccc(C(=O)OCC(=O)Nc2ccc(-c3nc4ccc(C)cc4s3)cc2)c1` gave HCV core dimer -67, ZTA counter 23, PP1 counter 5, HCV NS3 hel inh 10, EBNA-1 inh 103*, EBNA-1 inh conf 81* and ZTA DNA inh trip 26.
For O=C1C(=O)N(Cc2ccco2)C(c2cccc(Cl)c2)/C1=C(\O)c1ccc2c(c1)OCCO2 (stereo not given) the results were HCV core dimer 27, ZTA counter -6, PP1 counter 19*, HCV NS3 hel inh 47*, EBNA-1 inh -6, NS3 helicase cf 83*, DNA FID counter -28, FID counter DR >79, PP1 inh confirm 5 and PP5 inh counter 7.

High-throughput results as filed in PubChem.
